This is an account of results in PMC3177239 (The Biochemical journal, 2011).

In test [1] the test system is cAMP levels in Calu-3 cells. The test is described as follows: Ratiometric FRET cAMP measurement. In kind it is cell-based. The conditions noted are these: CO-068 50 μM or FSK 10 μM added after baseline. In short, it runs like this:
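Calu-3 cells were transiently transfected (Lipofectamine) with the CFP-EPAC-YFP sensor and grown on glass-bottom dishes. Cells were washed twice and held in HBSS, in the dark at room temperature, on an inverted microscope. After baseline, time-lapse images were taken every 1 min (100–300 ms exposure) with an EM-CCD camera. The background-subtracted CFP/FRET emission ratio came from 10–20 regions in 3–5 cells. n = 4–5 separate experiments, mean ± s.e.m.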

The subject of test [2] is pig tracheal submucosal glands. The test is described as follows: Pig tracheal submucosal glands fluid secretion. The gist of the method: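 Pig tracheas collected within 1 h postmortem into ice-cold Krebs-Ringer bicarbonate buffer (1 μM indomethacin) gassed with 95% O2/5% CO2. Serosal side bathed at 37 °C. Agents were diluted in warm gassed buffer and added serosally after basal secretion was recorded. Carbachol 10 μM was added at the end to confirm viability. Rate was taken as the volume-vs-time slope (R² > 0.8): 10-min basal, 25-min stimulated. 11 pigs, 11–43 glands, mean ± s.e.m.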

Regarding `C=C[C@@]1(C)CC(=O)[C@]2(O)[C@@]3(C)[C@@H](O)CCC(C)(C)[C@@H]3[C@H](O)[C@H](OC(C)=O)[C@@]2(C)O1` [FSK, forskolin], the “Increase in cAMP levels (CFP/FRET emission ratio)” value in test [1] is on record as 1.5 fold. The “Increase in mean fluid secretion rate compared to basal secretion rate” value in test [2] (FSK 10 μM or CO-068 50 μM, over 25 min) amounted to 5 fold.
On to `O=C(O)c1ccc(/C=C2\SC(=S)N(c3cccc(C(F)(F)F)c3)C2=O)cc1` [CFTRinh-172], for which the “Effect on FSK-induced fluid secretion” value in test [2] (CFTRinh-172 50 μM plus FSK 10 μM) was “markedly inhibited”.
